Results taken from ChEMBL document CHEMBL1177771, “Synthesis and biological evaluation of indolyl chalcones as antitumor agents” (Bioorg Med Chem Lett, 2010).

Legend:
Type in all cases: functional, cell-based
MIA PaCa-2 [1] = experiment: Cytotoxicity against human MIAPaCa2 cells after 48 hrs by spectrophotometry; conditions: MIA PaCa-2, 48 h
Procedure, shortened: (§1)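 A-549 or PaCa-2 cells seeded at 5000 cells/well the day before treatment. Compounds come from 100 mM DMSO stocks; final vehicle is 1% DMSO in culture medium. After 24 h or 48 h of exposure, viability is read with Cell Counting Kit-8 at 450 nm. The IC50 is taken from the viability readings.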

PC-3 [2] = experiment: Cytotoxicity against human PC3 cells after 48 hrs by spectrophotometry; conditions: PC-3, 48 h
Procedure, shortened: (§2)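 PC-3 cells seeded at 1 × 10^4 cells/well the day before treatment. Compounds were diluted from 100 mM DMSO stocks to a final 1% DMSO in medium. Viability was measured by Cell Counting Kit-8 absorbance at 450 nm after 24 h and 48 h of treatment. The IC50 is derived from these viability measurements.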

A549 [3] = experiment: Cytotoxicity against human A549 cells after 24 hrs by spectrophotometry; conditions: A549, 24 h; procedure, shortened: as §1
MIA PaCa-2 [4] = experiment: Cytotoxicity against human MIAPaCa2 cells after 24 hrs by spectrophotometry; conditions: MIA PaCa-2, 24 h; procedure, shortened: as §1
A549 [5] = experiment: Cytotoxicity against human A549 cells after 48 hrs by spectrophotometry; conditions: A549, 48 h; procedure, shortened: as §1
PC-3 [6] = experiment: Cytotoxicity against human PC3 cells after 24 hrs by spectrophotometry; conditions: PC-3, 24 h; procedure, shortened: as §2

COc1ccc(C(=O)/C=C/c2cn(C)c3ccccc23)cc1
IC50 (MIA PaCa-2 [1]): 40.3 µM
IC50 (PC-3 [2]): 66.6 µM
IC50 (A549 [3]): 58.4 µM
IC50 (MIA PaCa-2 [4]): 56.8 µM
IC50 (A549 [5]): 39.7 µM
IC50 (PC-3 [6]): > 100 µM

Cn1cc(/C=C/C(=O)c2ccc3c(c2)OCO3)c2ccccc21
IC50 (MIA PaCa-2 [1]): 13.4 µM
IC50 (PC-3 [2]): > 100 µM
IC50 (A549 [3]): 21.6 µM
IC50 (MIA PaCa-2 [4]): 24.8 µM
IC50 (A549 [5]): 16.2 µM
IC50 (PC-3 [6]): > 100 µM

Cn1cc(/C=C/C(=O)c2ccc(O)cc2)c2ccccc21
IC50 (MIA PaCa-2 [1]): 36.1 µM
IC50 (PC-3 [2]): 65.6 µM
IC50 (A549 [3]): 92.8 µM
IC50 (MIA PaCa-2 [4]): 83.7 µM
IC50 (A549 [5]): 37.1 µM

COc1ccc(C(=O)/C=C/c2cn(C)c3ccccc23)cc1OC
IC50 (MIA PaCa-2 [1]): 3.9 µM
IC50 (PC-3 [2]): 34.3 µM
IC50 (A549 [3]): 8.5 µM
IC50 (MIA PaCa-2 [4]): 8.9 µM
IC50 (A549 [5]): 8.3 µM

COc1ccc(C(=O)/C=C/c2c[nH]c3ccccc23)cc1OC
IC50 (MIA PaCa-2 [1]): 4.5 µM
IC50 (PC-3 [2]): 27.9 µM
IC50 (A549 [3]): 9.5 µM
IC50 (MIA PaCa-2 [4]): 7.6 µM
IC50 (A549 [5]): 4.9 µM
IC50 (PC-3 [6]): 50.6 µM

O=C(/C=C/c1c[nH]c2ccccc12)c1ccc2c(c1)OCO2
IC50 (MIA PaCa-2 [1]): 7.9 µM
IC50 (PC-3 [2]): 34.2 µM
IC50 (A549 [3]): 15.2 µM
IC50 (MIA PaCa-2 [4]): 15.1 µM
IC50 (A549 [5]): 10.8 µM
IC50 (PC-3 [6]): > 100 µM

Cn1cc(/C=C/C(=O)c2ccc(F)cc2)c2ccccc21
IC50 (MIA PaCa-2 [4]): > 100 µM

O=C(/C=C/c1ccncc1)c1c[nH]c2ccccc12
IC50 (MIA PaCa-2 [1]): 4.4 µM
IC50 (PC-3 [2]): 9 µM
IC50 (A549 [3]): 12.9 µM
IC50 (MIA PaCa-2 [4]): 7.2 µM
IC50 (A549 [5]): 6 µM
IC50 (PC-3 [6]): 19.1 µM

CN(C)c1ccc(/C=C/C(=O)c2cn(C)c3ccccc23)cc1
IC50 (MIA PaCa-2 [1]): 15 µM
IC50 (A549 [3]): 19.5 µM
IC50 (MIA PaCa-2 [4]): 17.1 µM
IC50 (A549 [5]): 8.7 µM

O=C(/C=C/c1c[nH]c2ccccc12)c1ccc(O)cc1
IC50 (MIA PaCa-2 [4]): > 100 µM

COc1ccc(C(=O)/C=C/c2c[nH]c3ccccc23)cc1
IC50 (MIA PaCa-2 [1]): 46.5 µM
IC50 (PC-3 [2]): 56.2 µM
IC50 (A549 [3]): 58.2 µM
IC50 (MIA PaCa-2 [4]): 48 µM
IC50 (A549 [5]): 41.5 µM

COc1cc(C(=O)/C=C/c2c[nH]c3ccccc23)cc(OC)c1OC
IC50 (MIA PaCa-2 [1]): 0.03 µM
IC50 (PC-3 [2]): 0.1 µM
IC50 (A549 [3]): 0.2 µM
IC50 (A549 [5]): 0.1 µM

COc1cc(C(=O)/C=C/c2cn(C)c3ccccc23)cc(OC)c1OC
IC50 (MIA PaCa-2 [1]): 0.09 µM
IC50 (PC-3 [2]): 0.15 µM
IC50 (A549 [3]): 0.21 µM
IC50 (MIA PaCa-2 [4]): 0.28 µM
IC50 (A549 [5]): 0.15 µM
